In brackets after ≈: the same amount, converted by molar mass.
Experiments:
Type in all cases: functional
Candida albicans [1] = assay: Antifungal activity against Candida albicans ATCC 10231 after 48 hrs by microdilution assay
In short: (§1)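 Broth microdilution in triplicate; compounds in DMSO, serially diluted in sterile distilled water, final 25 to 0.2 μg/mL; fungi kept on Sabouraud dextrose agar, inocula diluted in Sabouraud dextrose broth. p-Iodonitrotetrazolium violet (0.2 mg/mL stock) added as growth indicator; incubation 35 °C, 100% relative humidity. MIC = lowest concentration inhibiting growth, read at 24 and 48 h. Amphotericin B positive, DMSO negative control.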

Candida albicans [2] = assay: Antifungal activity against Candida albicans ATCC 10231 after 24 hrs by microdilution assay; in short: as §1
Cryptococcus neoformans [3] = assay: Antifungal activity against Cryptococcus neoformans after 24 hrs by microdilution assay; in short: as §1
Cryptococcus neoformans [4] = assay: Antifungal activity against Cryptococcus neoformans after 48 hrs by microdilution assay; in short: as §1

SMILES	MIC (Candida albicans [1])	MIC (Candida albicans [2])	MIC (Cryptococcus neoformans [3])	MIC (Cryptococcus neoformans [4])
C=CCc1c(O)cc(O)c2c(=O)cc(C)oc12	13.5 µM (≈ 3.14 µg/mL)	13.5 µM (≈ 3.14 µg/mL)	13.5 µM (≈ 3.14 µg/mL)	13.5 µM (≈ 3.14 µg/mL)
COc1cc2c(c(OC)c1C(C)=O)CC=C(CO)CO2	22.5 µM (≈ 6.26 µg/mL)	11.2 µM (≈ 3.12 µg/mL)	11.2 µM (≈ 3.12 µg/mL)	11.2 µM (≈ 3.12 µg/mL)
CC(=O)OCC1=CCc2c(cc(O)c3c(=O)cc(C)oc23)OC1	9.9 µM (≈ 3.13 µg/mL)	9.9 µM (≈ 3.13 µg/mL)	9.9 µM (≈ 3.13 µg/mL)	9.9 µM (≈ 3.13 µg/mL)
CC(=O)OCC1=CCc2c(cc3oc(C)cc(=O)c3c2O)OC1	19.8 µM (≈ 6.26 µg/mL)	19.8 µM (≈ 6.26 µg/mL)	4.9 µM (≈ 1.55 µg/mL)	4.9 µM (≈ 1.55 µg/mL)
Cc1cc(=O)c2c(O)cc(O)cc2o1 [NOREUGENIN]	16.3 µM (≈ 3.13 µg/mL)	16.3 µM (≈ 3.13 µg/mL)	16.3 µM (≈ 3.13 µg/mL)	16.3 µM (≈ 3.13 µg/mL)

Other lines, results leading:

MIC (Candida albicans [1])	MIC (Candida albicans [2])	MIC (Cryptococcus neoformans [3])	MIC (Cryptococcus neoformans [4])	SMILES
11.4 µM (≈ 3.13 µg/mL)	11.4 µM (≈ 3.13 µg/mL)	5.7 µM (≈ 1.56 µg/mL)	5.7 µM (≈ 1.56 µg/mL)	Cc1cc(=O)c2c(O)cc3c(c2o1)CC=C(CO)CO3
11.4 µM (≈ 3.13 µg/mL)	11.4 µM (≈ 3.13 µg/mL)	5.7 µM (≈ 1.56 µg/mL)	5.7 µM (≈ 1.56 µg/mL)	Cc1cc(=O)c2c(O)c3c(cc2o1)OCC(CO)=CC3
86.7 µM (≈ 25 µg/mL)	86.7 µM (≈ 25 µg/mL)	21.7 µM (≈ 6.26 µg/mL)	43.3 µM (≈ 12.5 µg/mL)	C=CCc1c2c(c(O)c(C(C)=O)c1OC)C=CC(C)(C)O2
83.8 µM (≈ 25 µg/mL)	41.9 µM (≈ 12.5 µg/mL)	10.5 µM (≈ 3.13 µg/mL)	10.5 µM (≈ 3.13 µg/mL)	C=CCc1c2c(c(O)c3c(=O)cc(C)oc13)C=CC(C)(C)O2
0.84 µM (≈ 0.776 µg/mL)	0.42 µM (≈ 0.388 µg/mL)	0.42 µM (≈ 0.388 µg/mL)	0.42 µM (≈ 0.388 µg/mL)	C[C@@H]1[C@H](O)[C@@H](C)/C=C/C=C/C=C/C=C/C=C/C=C/C=C/[C@H](O[C@@H]2O[C@H](C)[C@@H](O)[C@H](N)[C@@H]2O)C[C@@H]2O[C@](O)(C[C@@H](O)C[C@@H](O)[C@H](O)CC[C@@H](O)C[C@@H](O)CC(=O)O[C@H]1C)C[C@H](O)[C@H]2C(=O)O [AMPHOTERICIN B]

From ChEMBL document CHEMBL4665752, “Synthesis and Antifungal Activity of Chromones and Benzoxepines from the Leaves of Ptaeroxylon obliquum” (2020)
